Assay results reported in PubChem BioAssay.
Inconclusive results are not listed.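 How the source made its calls, unless noted: active means RAM network inhibition above 8.4% in each of two replicates, 3 SD over the compound average; inconclusive means above 8.4% inhibition in only one replicate; inactive means 8.4% inhibition or less in each replicate.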

Tests used:
[1] = OD615 S. cerevisiae growth inhibition, permissive medium, pilot counter-assay, permissive growth control for S. cerevisiae lifespan shortening project (AID 705;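 active means growth inhibition above 25% in both replicates, a cutoff set 3 SD above the mean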); conditions: OD615, 24 h, at 10 µM, stronger effect = higher value
Method in brief: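 assay system = Saccharomyces cerevisiae strain carrying genetically modified DeaD replicative-lifespan system | medium = SC raffinose/galactose permissive medium | dosing = 10 µM single dose, 0.25% DMSO | schedule = 24 h compound exposure at 30 °C after 4 h pre-growth | measured by = OD at 615 nm | read-out basis = growth inhibition from lowered OD615 after 24 h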

[2] = Restrictive medium S. cerevisiae growth inhibition, OD615, pilot screen of yeast lifespan reduction project, restrictive growth control (AID 706;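 active means growth inhibition above a set limit, 3 SD over mean compound inhibition, in both replicates, cut at about 43% in these data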;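 further: modified DeaD lifespan yeast strain shifted to restrictive glucose medium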); conditions: OD615, 48 h, at 10 µM, stronger effect = higher value
Method in brief: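 Buffer or medium: CSMM-D glucose medium. Material: genetically modified Saccharomyces cerevisiae, DeaD replicative lifespan assay strain. Times: 48 h compound exposure at 30 °C. Measured by: optical density at 615 nm.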

[3] = viability gain of MRP-1-high H69AR cells under doxorubicin, pilot screen, MRP-1 activator project, CellTiter-Glo, duplicate (AID 807;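 active means viability increase at or above a cutoff of the median across tested compounds plus 3 SD, cut at about 8.5% in these data, passing the limit was not always enough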;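 further: compound pretreatment 18-22 h then 72 h combined with doxorubicin; 0% = doxorubicin alone and 100% = vehicle without doxorubicin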); conditions: H69AR viability with doxorubicin, CellTiter-Glo luminescence; at 10 µM; stronger effect = higher value
[4] = growth suppression of beta-catenin knockout HCT116, pilot screen, human colon tumor cells (AID 823;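 active means cell viability at or below a set limit in both duplicate runs, the limit being the all-compound median minus 4 SD, cut at about 23% in these data, passing the limit was not always enough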;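 further: 0% = wells killed by 20 µM Hyamine and 100% = untreated DMSO cell wells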); conditions: CellTiter-Glo, 60 h, at 10 µM, stronger effect = lower value
[5] = growth suppression of PTEN-deleted HCT116, pilot screen, cell-based, HCT116 clonal line, CellTiter-Glo (AID 824;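 active means viability at or below 27.92% in each of two runs, the all-compound median minus 4 SD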;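 further: 0% = 20 µM Hyamine control and 100% = vehicle cell control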); conditions: 60 h, at 10 µM, stronger effect = lower value
[6] = inhibitors of the yeast RAM network, pilot screen, dse1pr::URA3 reporter, 5-FOA selection (AID 869;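 active means inhibition over a set limit, the all-compound mean plus 3 SD, in both replicate runs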;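 further: 0% = DMSO wells with no growth and 100% = 10 µM 1-NA-PP1 with full growth; RAM network block rescues cells from 5-FOA so hits raise OD615 growth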); conditions: S. cerevisiae dse1pr::URA3 5-FOA growth, OD615, 2 d; at 10 µM; stronger effect = higher value; strain carries analog-sensitive mutant Cbk1 kinase
[7] = RAM signaling pathway blockade in yeast – S. cerevisiae, Pdr1DBD-CYC8 efflux-inhibited sensitized strain, primary screen (AID 1298);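 further: 0% = DMSO untreated cells without growth and 100% = 10 µM 1-NA-PP1 full growth; higher means more yeast growth rescued from 5-FOA killing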; conditions: S. cerevisiae cbk1-as DSE1-URA3 strain, 5-FOA growth OD615, 2 d; at 50 µM; stronger effect = higher value

Cn1c(NC(=O)C2CC2)cc(=O)n(C)c1=O
inactive: growth inhibition [1] 0.21% | growth inhibition [2] 1.9% | viability increase [3] -0.62% | viability [4] 99% | viability [5] 104% | inhibition [6] 1.01% | RAM network inhibition [7] -1.84%

COc1cc2[nH]c(=O)n(CCC(=O)NCc3cccnc3)c(=O)c2cc1OC
inactive: growth inhibition [1] -19.1% | growth inhibition [2] -23.9% | viability increase [3] -1.46% | viability [4] 98.7% | viability [5] 95.8% | inhibition [6] 2.92% | RAM network inhibition [7] 2.26%

O=C1CCc2cc(S(=O)(=O)NC(Cc3ccccc3)C(=O)NCC3CCCO3)ccc2N1 (stereo not given)
inactive: growth inhibition [1] -8.29% | growth inhibition [2] -8.79% | viability increase [3] -2.76% | viability [4] 94.3% | viability [5] 92.8% | inhibition [6] 2.2% | RAM network inhibition [7] 1.49%

CN(CCO)c1ncnc2nc[nH]c12
inactive: growth inhibition [1] -10.4% | growth inhibition [2] -7.77% | viability increase [3] 0.3% | viability [4] 104% | viability [5] 93.2% | inhibition [6] 1.36% | RAM network inhibition [7] 1.71%

Cc1[nH]c2ccccc2c1SCCN
inactive: growth inhibition [1] -9.76% | growth inhibition [2] -12.4% | viability increase [3] -5.96% | viability [4] 73.9% | viability [5] 62.9% | inhibition [6] 2.34% | RAM network inhibition [7] 1.7%

CC(=O)Nc1ccc(NC(=O)c2ccco2)cc1
inactive: growth inhibition [1] -9.41% | growth inhibition [2] -14.5% | viability increase [3] -2.09% | viability [4] 94.1% | viability [5] 96.8% | inhibition [6] -0.19% | RAM network inhibition [7] 2.4%

O=C(NCc1ccc2c(c1)OCO2)c1nnc(Cc2ccc(Cl)cc2)o1
inactive: growth inhibition [1] -5.43% | growth inhibition [2] 4.12% | viability increase [3] 2.05% | viability [4] 103% | viability [5] 103% | inhibition [6] 2.2% | RAM network inhibition [7] 5.48%

O=C1C2CC=C(Cl)CC2C(=O)N1CC1Cc2ccccc2CO1 (stereo not given)
inactive: growth inhibition [1] -5.07% | growth inhibition [2] 0.875% | viability increase [3] 1.29% | viability [4] 96.2% | viability [5] 101% | inhibition [6] 2.77% | RAM network inhibition [7] -2.81%

COc1cc(Br)cc(-c2nc3c(c(=O)[nH]c(=O)n3Cc3ccccc3)n2C)c1O
inactive: growth inhibition [1] 3.34% | growth inhibition [2] -0.8% | viability increase [3] -1.31% | viability [4] 89.6% | viability [5] 87.6% | inhibition [6] 2.02% | RAM network inhibition [7] 3.23%

O=c1nc(-c2ccccc2)cn[nH]1
inactive: growth inhibition [1] -4.61% | growth inhibition [2] -4.27% | viability increase [3] -0.11% | viability [4] 101% | viability [5] 105% | inhibition [6] 1.29% | RAM network inhibition [7] 2.6%

CCOC(=O)C1CCN(CC(O)COc2ccc(C(C)(C)CC)cc2)CC1 (stereo not given)
inactive: growth inhibition [1] -14% | growth inhibition [2] -10.4% | viability increase [3] -4.71% | viability [4] 65.6% | viability [5] 73.5% | inhibition [6] -0.58% | RAM network inhibition [7] 0.78%

O=C(O)CC(Cn1cnnn1)c1ccccc1 (stereo not given)
inactive: growth inhibition [1] 3.8% | growth inhibition [2] -2.96% | viability increase [3] -0.66% | viability [4] 103% | viability [5] 101% | inhibition [6] 1.12% | RAM network inhibition [7] 2.58%

Cc1ccc(C(=O)NCCCC(=O)O)o1
inactive: growth inhibition [1] -6.95% | growth inhibition [2] -1.79% | viability increase [3] -2.22% | viability [4] 97.4% | viability [5] 96.9% | inhibition [6] 0.1% | RAM network inhibition [7] 5.07%

CCC(Cc1ccccc1)NC(=O)CN1C(=O)CSc2ncccc21 (stereo not given)
inactive: growth inhibition [1] -2.26% | growth inhibition [2] -14.6% | viability increase [3] -2.81% | viability [4] 85% | viability [5] 75.7% | inhibition [6] 0.665% | RAM network inhibition [7] -0.97%

CC1(C)CC(=O)C2=C(C1)OC(N)=C(C#N)C21CCN(Cc2ccccc2)CC1
inactive: growth inhibition [1] -19.9% | growth inhibition [2] -21.6% | viability increase [3] -3.46% | viability [4] 97.7% | viability [5] 97.6% | inhibition [6] 2.13% | RAM network inhibition [7] 5.53%
